In experiment [1] the test system is Aorta. The experiment is described as follows: Vasorelaxant activity in Wistar rat endothelium-intact thoracic aortic ring assessed as inhibition of noradrenaline-induced contraction treated after noradrenaline challenge measured after 60 mins. Type of experiment: functional, tissue-based. The note with it: 1 h. In short, it runs like this:
(§1)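 Thoracic aorta came from male Wistar rats (250–350 g), cleaned and cut into 4–5 mm rings. Endothelium was rubbed off some rings with forceps and its absence confirmed by no relaxation to carbachol. Rings were washed every 30 min for 2 h, pre-contracted with noradrenaline (0.1), then given the test agent cumulatively. Concentration-response curves (n=5–6, mean ± SEM) were fitted nonlinearly to give EC50.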

Experiment [2] concerns Aorta. The experiment is described as follows: Vasorelaxant activity in Wistar rat endothelium-denuded thoracic aortic ring assessed as inhibition of noradrenaline-induced contraction treated after noradrenaline challenge measured after 60 mins. It is filed as functional, tissue-based. In short, it runs like this:
as §1

Experiment [3] concerns Rattus norvegicus. The experiment is described as follows: Antihypertensive activity in SHR rat assessed as effect on heart rate at 100 mg/kg, po after 6 hrs. Type of experiment: functional, organism-based. Set-up: dose 100 mg/kg.
For experiment [4], the system named is Rattus norvegicus. Nature of the experiment: Antihypertensive activity in SHR rat assessed as moderate decrease in systolic blood pressure at 50 mg/kg, po after 6 hrs. Conditions: Artery.
For experiment [5], the system named is Aorta. The experiment is described as follows: Ratio of pimobendan EC50 to compound EC50 for vasorelaxant activity in pre-contracted Wistar rat endothelium-intact thoracic aortic ring. Type of experiment: functional.
The test system of experiment [6] is Rattus norvegicus. The experiment is described as follows: Antihypertensive activity in SHR rat assessed as decrease in systolic blood pressure at 25 mg/kg, po after 6 hrs. Type of experiment: functional, organism-based. Further details: dose 25 mg/kg. Conditions: Artery.
Experiment [7] has as its system Rattus norvegicus. Nature of the experiment: Antihypertensive activity in SHR rat assessed as moderate decrease in systolic blood pressure at 50 mg/kg, po after 6 hrs. Type of experiment: functional, organism-based. Set-up: dose 50 mg/kg. The note with it: Artery.
The test system of experiment [8] is Rattus norvegicus. Nature of the experiment: Antihypertensive activity in po dosed SHR rat assessed as decrease in systolic blood pressure after 6 hrs. It is filed as functional, organism-based. The note with it: Artery.
Experiment [9] concerns Rattus norvegicus. Nature of the experiment: Antihypertensive activity in SHR rat assessed as effect on heart rate at 25 mg/kg, po after 6 hrs. It is filed as functional, organism-based. Set-up: dose 25 mg/kg.
Experiment [10] deals with Rattus norvegicus. Nature of the experiment: Antihypertensive activity in SHR rat assessed as sustained decrease in systolic blood pressure at 100 mg/kg, po after 6 hrs. It is filed as functional, organism-based. Conditions: Artery. Further details: dose 100 mg/kg.
For experiment [11], the system named is Rattus norvegicus. Nature of the experiment: Antihypertensive activity in SHR rat assessed as effect on heart rate at 50 mg/kg, po after 6 hrs. Type of experiment: functional, organism-based. Set-up: dose 50 mg/kg.
The mark [12] stands for this setting: Rattus norvegicus, Wistar, Aorta, 1 h.
[13] abbreviates: Rattus norvegicus, Wistar, Aorta, 1 h, read-out: EC50.

Activity calls are given as the source filed them. The calls are words filed in the database; no cut-off is given here.

As a reminder, the EC50 is the concentration needed to bring the measured effect to its halfway point. Broadly, the Emax is the greatest response seen or fitted, relative to the assay's reference.

With `O=[N+]([O-])c1ccc2[nH]c(-c3ccccc3)nc2c1`, the EC50 stood at 4.93 µM in the experiment with Aorta [1] and 35.1 µM in the experiment on Aorta [2] (setting [13]). Also, the Emax came to 73.8% in the experiment on Aorta [1] and 60.5% with Aorta [2] (setting [12]).
For `CC(C)Oc1ccccc1-c1nc2cc([N+](=O)[O-])ccc2[nH]1`, in that order: 4.89 µM, 14.1 µM, 80.7% and 31.7%.
Regarding `C[N+](C)(C)CCOC(N)=O.[Cl-]` [CARBACHOL], in the experiment with Aorta [1], the EC50 was 0.51 µM and the Emax is 106%. Further, in the experiment with Aorta [2], the EC50 entry is “Not Active” and the Emax entry is “inactive”.
As for `CCOC(=O)C1=C(C)NC(C)=C(C(=O)OC)C1c1cccc([N+](=O)[O-])c1` (stereo not drawn) [NITRENDIPINE], in the experiment with Aorta [2] (setting [12]), the Emax came out at 98.9%. Also, the half-maximal effective concentration (EC50) in the experiment with Aorta [2] (setting [13]) was 0.03 µM.
For the molecule `COc1ccc(-c2nc3cc([N+](=O)[O-])ccc3[nH]2)c(OC)c1OC`, the figures for the EC50 in the experiment with Aorta [1] and in the experiment on Aorta [2] (setting [13]) were 3.23 µM and 43.6 µM, respectively. Also, the Emax worked out at 90% with Aorta [1] and 58.9% in the experiment with Aorta [2] (setting [12]).
Turning to `CCOc1ccccc1-c1nc2cc(C(F)(F)F)ccc2[nH]1`, the figures for the EC50 in the experiment with Aorta [1] and with Aorta [2] (setting [13]) were 548 µM and 549 µM, respectively. Moreover, the Emax was 91% in the experiment on Aorta [1] and 19.8% in the experiment on Aorta [2] (setting [12]).
Consider `COc1ccc(-c2nc3cc(C4=NNC(=O)CC4C)ccc3[nH]2)cc1` (stereo not drawn) [PIMOBENDAN], for which, in the experiment with Aorta [1], the EC50 was 4.67 µM and the Emax is 93.2%.
Take `CCCOc1ccc(-c2nc3cc(C(F)(F)F)ccc3[nH]2)cc1`: the EC50 with Aorta [1] and in the experiment with Aorta [2] (setting [13]) was 524 µM in each case. Further, the Emax was 51% with Aorta [1] and 19% with Aorta [2] (setting [12]).
As for `Oc1ccc(-c2nc3cc(C(F)(F)F)ccc3[nH]2)cc1`, the EC50 with Aorta [1] and in the experiment with Aorta [2] (setting [13]) was 219 µM in each case. The Emax in the experiment with Aorta [1] was 51.1%; with Aorta [2] (setting [12]), 37%.
As for `FC(F)(F)c1ccc2[nH]c(-c3ccc4c(c3)OCO4)nc2c1`, the EC50 with Aorta [1] stood at 38.5 µM; in the experiment on Aorta [2] (setting [13]) it was 77.4 µM. The Emax is 101% in the experiment on Aorta [1] and 99.6% in the experiment on Aorta [2] (setting [12]).
As for `COc1ccc(-c2nc3cc([N+](=O)[O-])ccc3[nH]2)cc1OC`, the half-maximal effective concentration (EC50) in the experiment on Aorta [1] came out at 2.5 µM; in the experiment on Aorta [2] (setting [13]), 302 µM. For the same molecule, the Emax with Aorta [1] stood at 75%; in the experiment with Aorta [2] (setting [12]) it was 36.3%.
Turning to `FC(F)(F)c1ccc2[nH]c(-c3ccccc3)nc2c1`, the values for the concentration giving a half-maximal response (EC50) in the experiment with Aorta [1] and in the experiment on Aorta [2] (setting [13]) were 369 µM and 468 µM, respectively. The results for the Emax with Aorta [1] and in the experiment on Aorta [2] (setting [12]) were 91.2% and 75.6%, respectively.
In the case of `COc1cc(-c2nc3cc([N+](=O)[O-])ccc3[nH]2)ccc1O`, the outcome in the experiment with Rattus norvegicus [3], in the experiment with Rattus norvegicus [6], in the experiment on Rattus norvegicus [9] and with Rattus norvegicus [11] was inactive. Moreover, the figures for the EC50 with Aorta [1] and with Aorta [2] (setting [13]) were 1.81 µM and 19.5 µM, respectively. In addition, the values for the maximal response (Emax) in the experiment with Aorta [1] and with Aorta [2] (setting [12]) were 91.7% and 55.2%, respectively. Also, the outcome in the experiment on Rattus norvegicus [4], with Rattus norvegicus [7] and in the experiment with Rattus norvegicus [10] was Active. The “Ratio EC50” value in the experiment with Aorta [5] was found to be 2.5. Besides, the Activity entry with Rattus norvegicus [8] was “Dose-dependent effect”.
Take `COc1ccccc1-c1nc2cc(C(F)(F)F)ccc2[nH]1`: the EC50 in the experiment with Aorta [1] is 210 µM; with Aorta [2] (setting [13]) it was 575 µM. The Emax came to 75.1% with Aorta [1] and 45.7% with Aorta [2] (setting [12]).
Turning to `CN(C)c1ccc(-c2nc3cc(C(F)(F)F)ccc3[nH]2)cc1`, the EC50 in the experiment on Aorta [1] and in the experiment on Aorta [2] (setting [13]) was 550 µM in each case. For the same molecule, the Emax stood at 63.2% in the experiment on Aorta [1] and 30.9% in the experiment on Aorta [2] (setting [12]).
As for `COc1cc(-c2nc3cc(C(F)(F)F)ccc3[nH]2)ccc1O`, the results for the concentration giving a half-maximal response (EC50) in the experiment on Aorta [1] and in the experiment with Aorta [2] (setting [13]) were 34.8 µM and 140 µM, respectively. Moreover, the Emax came to 99.5% with Aorta [1] and 97.7% in the experiment on Aorta [2] (setting [12]).
For `O=[N+]([O-])c1ccccc1-c1nc2cc(C(F)(F)F)ccc2[nH]1`, the EC50 in the experiment with Aorta [1] is 3.18 µM; in the experiment on Aorta [2] (setting [13]) it was 15 µM. Further, the results for the Emax with Aorta [1] and in the experiment with Aorta [2] (setting [12]) were 93.2% and 85.3%, respectively.
Regarding `C[C@H](CS)C(=O)N1CCC[C@H]1C(=O)O`, the result with Rattus norvegicus [4] was Active.
Consider `CCOc1ccccc1-c1nc2cc([N+](=O)[O-])ccc2[nH]1`, for which the EC50 in the experiment with Aorta [1] was found to be 3.71 µM; with Aorta [2] (setting [13]), 15 µM. In addition, the maximal response (Emax) in the experiment on Aorta [1] amounted to 84.8%; with Aorta [2] (setting [12]), 46.4%.

Source of the values: ChEMBL document CHEMBL1165919, “Synthesis, vasorelaxant activity and antihypertensive effect of benzo[d]imidazole derivatives” (Bioorg Med Chem, 2010).
